C2C12 statin – protects C2C12 myotubes from simvastatin toxicity; ATP luminescence, 48 h; scaled: DMSO 0, geranylgeraniol control 100; rescue of ATP level, % at 7.49 µM; 0.78% of 330,000 active;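 active = mean ATP rescue above about 67%, or every replicate alone reaching that limit, limit read from the data, passing the limit was not always enough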;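 note: myotubes were challenged with 10 µM simvastatin during compound exposure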
ASAP1 inh – blocks human ASAP1-stimulated Arf1 GTP hydrolysis. Q9ULH1. GDP FP detection. inhibition, % at 16.5 µM. 0.19% of 360,000 active; in the data active = inhibition above about 25%;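 note: 0% = vehicle with enzyme and substrate and 100% = no enzyme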
A3G deaminase – inhibitors of human APOBEC3G DNA deaminase; Q9HC16; recombinant A3G, ssDNA deamination FAM/TAMRA fluorescence; inhibition, % at 20 µM; 0.28% of 330,000 active;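 active = inhibition of at least 40% at 20 µM, with no more than 30% in the related APOBEC3A deaminase screen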;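 note: plate controls were DMSO wells with A3G for no effect and wells lacking A3G enzyme for full effect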
Target sequence (Q9HC16 whole entry, looked up): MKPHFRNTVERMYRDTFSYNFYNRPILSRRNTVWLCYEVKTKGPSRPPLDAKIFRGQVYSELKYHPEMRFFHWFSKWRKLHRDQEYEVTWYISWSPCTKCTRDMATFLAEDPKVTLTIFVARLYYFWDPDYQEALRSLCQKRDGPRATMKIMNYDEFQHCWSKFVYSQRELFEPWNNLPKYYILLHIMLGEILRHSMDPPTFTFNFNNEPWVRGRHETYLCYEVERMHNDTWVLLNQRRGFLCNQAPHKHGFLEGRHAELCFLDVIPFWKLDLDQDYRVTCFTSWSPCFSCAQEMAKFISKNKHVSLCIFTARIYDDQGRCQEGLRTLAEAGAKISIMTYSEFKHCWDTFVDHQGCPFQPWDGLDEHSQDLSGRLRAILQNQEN
A3A deaminase – blocks human APOBEC3A ssDNA deamination | P31941 | recombinant A3A, FAM/TAMRA ssDNA deamination fluorescence | inhibition, % at 20 µM | 0.41% of 330,000 active | AID 493011;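 active = at least 40% inhibition at 20 µM here, with at most 30% in a related deaminase screen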;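 note: plate controls were A3A with DMSO for no effect and wells lacking A3A enzyme for full effect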
SUMO Mot1 rescue – blocks SUMOylation pathway, rescuing yeast Mot1-301 growth. S. cerevisiae Mot1-301 growth rescue, ATP luminescence, 38.5C; percent above DMSO median, 100 means doubled. growth rescue, % at 18.8 µM. 1% of 320,000 active. AID 2716;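 active = every valid replicate shows activation above 250% relative to neutral control wells; inactive = the rest, any valid replicate at or below 250%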;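 note: OY570 slx delta 5 strain wells were the positive control but not used for scaling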
ARFGAP1 inh – inhibitors of rat ARFGAP1; Q62848; 0.26% of 360,000 active; AID 651572; Arfgap1-stimulated ARF1 GTP hydrolysis, GDP FP detection; inhibition, % at 16.5 µM;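 active = inhibition above a per-plate limit, mean inhibition of low control wells plus 3 SD, cut at about 25% in these data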;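 note: 0% = DMSO wells with enzyme and 100% = wells lacking Arfgap1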
Target sequence (Q62848 1-136 limits assumed): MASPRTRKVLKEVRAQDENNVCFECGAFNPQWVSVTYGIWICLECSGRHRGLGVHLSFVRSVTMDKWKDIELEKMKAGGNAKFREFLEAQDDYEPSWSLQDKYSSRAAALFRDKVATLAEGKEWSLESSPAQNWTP
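system = rat Arfgap1 catalytic domain, aa 1-136 | technique = FP, GDP Alexa 633 tracer displaced from anti-GDP antibody, 620/688 nm | compound = one concentration, 16.5 µM, DMSO 1.26% | medium = HEPES-based buffer, pH 7.5 | timing = compound-enzyme preincubation 20 min, reaction 120 min, detection 60 min, 25 °C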
APOBEC3A confirm – confirmation of human APOBEC3A DNA deaminase inhibitors | shares compounds with A3A deaminase | recombinant A3A, ssDNA deaminase UDG fluorescence assay | inhibition, % at 20 µM | 63% of 1,400 active;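 active = inhibition reaching a set limit, 80% of the first screen's cutoff, at 20 µM in any replicate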;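 note: plate controls were DMSO wells with A3A for no effect and wells lacking A3A enzyme for full effect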
UDG A3A counter – UDG inhibition in APOBEC3A counter-screen. inhibition, % at 20 µM. shares compounds with A3A deaminase. UDG counterscreen, FAM/TAMRA uracil oligo fluorescence. 1,000 tested, under 10 active; call rule not given here
* = called active by the depositor. Hits are enriched below; roughly 2.1% of the tested compounds scored in any of these assays.

Screening CC(=O)Oc1ccc(C)cc1-n1nc2ccccc2n1 returned C2C12 statin -9, ASAP1 inh -1, A3G deaminase 2, A3A deaminase 4, SUMO Mot1 rescue -3 and ARFGAP1 inh 4.
C[N+]1(CC(=O)OCCCc2ccccc2)CCOCC1 was read as C2C12 statin -7, ASAP1 inh 8, A3G deaminase 24, A3A deaminase 69*, SUMO Mot1 rescue -13, ARFGAP1 inh -1, APOBEC3A confirm 92* and UDG A3A counter 5.
Screening Oc1cc2ccccc2cc1-c1n[nH]c(=S)n1Cc1ccco1 returned ASAP1 inh -2, A3G deaminase -1, A3A deaminase -2, SUMO Mot1 rescue -17 and ARFGAP1 inh -10.
`Cc1ccc(-c2c(C(=O)N/N=C/c3ccco3)nnn2-c2nonc2N)cc1` gave C2C12 statin 7, ASAP1 inh 0, A3G deaminase 4, A3A deaminase 61*, SUMO Mot1 rescue -1, ARFGAP1 inh 8 and APOBEC3A confirm -2.
For O=C(NCCN1CCOCC1)c1ccc(Cl)cc1[N+](=O)[O-] the results were C2C12 statin 2, ASAP1 inh 5, A3G deaminase -6, A3A deaminase 46*, SUMO Mot1 rescue 1, ARFGAP1 inh 4, APOBEC3A confirm 10* and UDG A3A counter -1.
NC(=S)N/N=C/c1ccccc1O was read as C2C12 statin 2, ASAP1 inh 2, A3G deaminase -4, A3A deaminase 2, SUMO Mot1 rescue -6 and ARFGAP1 inh -5.
CC(C)C(NC(=O)c1ccc2c(c1)OCO2)C(=O)N/N=C\c1ccco1 (centres undefined) was read as C2C12 statin -12, ASAP1 inh 8, A3G deaminase 14, A3A deaminase 48*, SUMO Mot1 rescue 7, ARFGAP1 inh 6, APOBEC3A confirm 52* and UDG A3A counter -2.
For O=C(c1ccc(Cl)cc1Cl)N1CCOCC1 the results were C2C12 statin 1, ASAP1 inh -12 and ARFGAP1 inh 7.
CN1CCN(S(=O)(=O)c2ccc(C3CCCCC3)cc2)CC1 was read as C2C12 statin -10, ASAP1 inh -2, A3G deaminase 8, A3A deaminase 45*, ARFGAP1 inh -16, APOBEC3A confirm 50* and UDG A3A counter 1.
`COC(=O)C1=C(C)N(Cc2ccccc2)C(=NCc2cc(OC)c(OC)c(OC)c2)N[C@H]1c1ccc(Br)cc1` gave C2C12 statin -11, A3G deaminase 18, A3A deaminase 46*, SUMO Mot1 rescue -1, APOBEC3A confirm 60* and UDG A3A counter -10.
For CCCNC(=O)C[C@H]1C[C@@H]2c3cc(NS(C)(=O)=O)ccc3O[C@@H]2[C@H](CO)O1 the results were C2C12 statin 7.
`CN1[C@@H]2Cn3c(ccc(-c4ccccc4)c3=O)[C@H]1[C@@H](C(=O)NCC1CC1)[C@@H]2CO` gave C2C12 statin 30.
CCn1c(-c2ccccc2Cl)nn(CC(=O)Nc2ccccc2C)c1=S was read as C2C12 statin -4, ASAP1 inh -5, A3G deaminase 13, A3A deaminase 66*, SUMO Mot1 rescue 81, ARFGAP1 inh -4 and APOBEC3A confirm 24.
O=C(c1ccccc1Cc1ccccc1)N1CCN(S(=O)(=O)c2ccccc2[N+](=O)[O-])CC1 was read as C2C12 statin -5, ASAP1 inh 5, A3G deaminase -1, A3A deaminase 46*, SUMO Mot1 rescue 100, ARFGAP1 inh 4, APOBEC3A confirm 22 and UDG A3A counter 12.
`O=C(Cc1ccncc1)NCC[C@H]1CC[C@H](NS(=O)(=O)c2ccccc2Cl)[C@H](CO)O1` gave C2C12 statin -5.
Screening CC(=O)c1ccc(OCCCC(=O)Nc2cc(S(=O)(=O)N3CCCCC3)ccc2C)cc1 returned C2C12 statin -6, ASAP1 inh -2, A3G deaminase 5, A3A deaminase 40*, ARFGAP1 inh 4 and APOBEC3A confirm 9.
`CC(C)C(=O)OCC(=O)NCc1ccccc1Cl` gave ASAP1 inh -1, A3G deaminase -3, A3A deaminase 6, SUMO Mot1 rescue 5 and ARFGAP1 inh 11.
CC=Cc1ccc2n(c1=O)C[C@H]1[C@H](CO)[C@@H](C(=O)NCC)N(C(=O)C3CCOCC3)[C@@H]21 (mixture of isomers) was read as C2C12 statin 20.
For COC(=O)C1=C(C)N(CC2CC2)C(=NCc2cc(OC)c(OC)c(OC)c2)N[C@H]1c1ccccc1 the results were C2C12 statin -11, A3G deaminase 16, A3A deaminase 47*, SUMO Mot1 rescue -2, APOBEC3A confirm 56* and UDG A3A counter -5.
Screening Cc1cc(Br)ccc1SCC(=O)OCC(=O)NCc1ccco1 returned ASAP1 inh -4, A3G deaminase 22, A3A deaminase 59*, SUMO Mot1 rescue -8, ARFGAP1 inh -2 and APOBEC3A confirm 43*.
Screening COc1ccc(CCNC(=O)CN(c2ccccc2OC)S(C)(=O)=O)cc1OC returned C2C12 statin 12, ASAP1 inh 1, A3G deaminase -2, A3A deaminase 0, SUMO Mot1 rescue -1 and ARFGAP1 inh -8.
For O=[N+]([O-])c1cnc2ccccc2c1 the results were C2C12 statin 6, ASAP1 inh 8, A3G deaminase -3, A3A deaminase -3, SUMO Mot1 rescue 3 and ARFGAP1 inh 8.
`CCOc1ccccc1OCC(=O)Nc1cc(S(=O)(=O)N2CCCCC2)ccc1N1CCN(CC)CC1` gave C2C12 statin 14, ASAP1 inh 3, A3G deaminase 10, A3A deaminase 60*, SUMO Mot1 rescue 3, ARFGAP1 inh 7, APOBEC3A confirm 55* and UDG A3A counter 3.
For CC(C)CCOCC(O)CCC(=O)NNC(=S)Nc1ccccc1 (centres undefined) the results were ASAP1 inh 20, A3G deaminase -4, A3A deaminase 92*, SUMO Mot1 rescue -11, ARFGAP1 inh 3, APOBEC3A confirm -4 and UDG A3A counter 1.
`COc1ccc(NC(=O)Nc2ccc3c(c2)CC(=O)N([C@@H](C)CO)C[C@H](C)[C@@H](CN(C)S(=O)(=O)c2ccc(OC)cc2)O3)cc1` gave C2C12 statin 9.
Screening CO[C@H]1CN(C)C(=O)c2ccc(NC(=O)C3CCOCC3)cc2OC[C@H](C)N(CC2CC2)C[C@H]1C returned C2C12 statin 6.
`CCOC(=O)C1C(c2cc(OC)c(O)c(OC)c2)NC(=S)NC1(O)C(F)(F)F` (centres undefined) gave C2C12 statin -6, ASAP1 inh 0, A3G deaminase -4, A3A deaminase -2, SUMO Mot1 rescue -11 and ARFGAP1 inh 1.

Assay outcomes (PubChem)
